Laboratory results: ChEMBL document CHEMBL1134384, “Development of new carboxylic acid-based MMP inhibitors derived from functionalized propargylglycines” (J Med Chem, 2001)
≈ marks a conversion by molar mass, not a printed value.

Columns and labels:
Stromelysin-1 = Stromelysin-1 (Homo sapiens, UniProt P08254); test: Inhibitory activity against human matrix metalloprotease-3 (MMP-3) ([…])
Interstitial collagenase = molecular target: T1, Interstitial collagenase (Homo sapiens, UniProt P03956); test: Inhibitory activity against human matrix metalloprotease-1 in quenched fluorescence assay at […]
T1 sequence (P03956 whole entry): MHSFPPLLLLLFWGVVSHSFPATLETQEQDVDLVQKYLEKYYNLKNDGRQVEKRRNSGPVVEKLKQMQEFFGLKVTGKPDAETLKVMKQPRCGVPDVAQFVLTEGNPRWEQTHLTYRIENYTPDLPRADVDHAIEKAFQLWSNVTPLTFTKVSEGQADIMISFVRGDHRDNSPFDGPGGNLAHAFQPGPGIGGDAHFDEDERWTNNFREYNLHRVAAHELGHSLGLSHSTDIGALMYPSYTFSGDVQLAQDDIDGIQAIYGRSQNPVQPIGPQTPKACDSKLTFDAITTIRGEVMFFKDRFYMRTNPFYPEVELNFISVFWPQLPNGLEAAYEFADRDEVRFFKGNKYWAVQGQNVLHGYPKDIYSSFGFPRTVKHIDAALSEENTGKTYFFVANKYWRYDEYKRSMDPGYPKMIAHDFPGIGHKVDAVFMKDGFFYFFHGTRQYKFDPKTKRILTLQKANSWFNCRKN
In short: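 Quenched fluorescence assay using truncated human recombinant enzymes expressed in E. coli, at final concentrations of 8 nM for MMP-1 and 16 nM for MMP-3. Substrate was Mca-Pro-Leu-Gly-Leu-Dpa-Ala-Arg-NH₂ at 4 μM, at 25 °C, in 50 mM Tris pH 7.5, 0.2 M NaCl, 5 mM CaCl₂, 0.02% Brij-35. Fluorescence (ex 328/em 393 nm) was read kinetically for 30 min. Eight inhibitor concentrations were tested and IC50 was fitted from Vi/V0.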

[1] = molecular target: 72 kDa type IV collagenase (Homo sapiens, UniProt P08253); test: Inhibitory activity against matrix metalloprotease-2 (MMP-2) in quenched fluorescence assay at […]
In short: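 Full-length human recombinant proMMP-2 from CHO cells was activated with 1 mM APMA for 45 min and used at 1 nM final. Cleavage of 4 μM Mca-Pro-Leu-Gly-Leu-Dpa-Ala-Arg-NH₂ was followed at 25 °C in Tris pH 7.5/NaCl/CaCl₂/Brij-35 buffer, with fluorescence read kinetically for 30 min. IC50 came from 8 inhibitor concentrations.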

Collagenase 3 = Collagenase 3 (Homo sapiens, UniProt P45452); test: Inhibitory activity against human matrix metalloprotease-13 in quenched fluorescence assay at pH 7.4
[2] = Solubility was determined at a pH of […]; format: physicochemical; conditions: pH 7

Sequence of 72 kDa type IV collagenase (P08253 whole entry): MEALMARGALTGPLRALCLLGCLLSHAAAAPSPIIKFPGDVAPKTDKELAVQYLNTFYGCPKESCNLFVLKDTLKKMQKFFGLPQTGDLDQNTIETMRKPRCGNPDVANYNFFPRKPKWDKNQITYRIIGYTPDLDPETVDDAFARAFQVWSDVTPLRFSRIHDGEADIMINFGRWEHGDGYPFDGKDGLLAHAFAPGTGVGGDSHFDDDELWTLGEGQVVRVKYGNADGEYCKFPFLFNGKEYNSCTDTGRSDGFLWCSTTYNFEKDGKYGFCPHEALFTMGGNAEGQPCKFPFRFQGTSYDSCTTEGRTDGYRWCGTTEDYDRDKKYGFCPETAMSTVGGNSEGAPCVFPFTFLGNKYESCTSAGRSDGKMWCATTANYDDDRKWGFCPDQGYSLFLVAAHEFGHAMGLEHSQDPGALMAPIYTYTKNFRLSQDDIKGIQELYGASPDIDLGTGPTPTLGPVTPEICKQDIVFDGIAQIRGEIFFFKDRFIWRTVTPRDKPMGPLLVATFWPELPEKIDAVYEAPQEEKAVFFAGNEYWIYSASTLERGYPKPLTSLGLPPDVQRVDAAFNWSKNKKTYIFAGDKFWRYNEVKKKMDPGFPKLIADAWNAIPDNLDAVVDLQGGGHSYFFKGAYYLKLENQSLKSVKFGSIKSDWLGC
Sequence of Stromelysin-1 (P08254 whole entry): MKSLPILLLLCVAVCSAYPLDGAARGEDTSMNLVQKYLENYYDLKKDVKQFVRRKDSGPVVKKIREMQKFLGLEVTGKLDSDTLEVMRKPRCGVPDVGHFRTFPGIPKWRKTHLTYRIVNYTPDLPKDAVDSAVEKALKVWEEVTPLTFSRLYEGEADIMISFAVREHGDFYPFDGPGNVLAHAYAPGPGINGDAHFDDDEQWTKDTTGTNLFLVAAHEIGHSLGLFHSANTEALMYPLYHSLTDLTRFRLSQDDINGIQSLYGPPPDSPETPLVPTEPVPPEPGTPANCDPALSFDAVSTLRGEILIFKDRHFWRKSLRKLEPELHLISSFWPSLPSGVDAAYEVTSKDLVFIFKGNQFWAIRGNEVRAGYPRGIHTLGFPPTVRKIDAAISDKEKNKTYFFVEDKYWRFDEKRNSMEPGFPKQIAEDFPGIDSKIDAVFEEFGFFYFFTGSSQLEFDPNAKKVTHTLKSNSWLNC

| Compound | IC50 (Stromelysin-1) [µM] | IC50 (Interstitial collagenase) [µM] | IC50 [1] [nM] | IC50 (Collagenase 3) [nM] | solubility [2] [µg/mL] |
| --- | --- | --- | --- | --- | --- |
| O=C(O)C(CC#Cc1ccccc1)NS(=O)(=O)c1ccc(Oc2ccccc2)cc1 (configuration not stated) | 4.56 | > 10 | 1480 | 2150 |  |
| COCC#CCC(NS(=O)(=O)c1ccc(NC(=O)c2ccc(OC)cc2)cc1)C(=O)O (configuration not stated) | 9 | > 10 | 8 |  | 3200 (≈ 7170 µM) |
| COc1ccc(-c2ccc(S(=O)(=O)NC(CC#CCN3CCN(c4ccccc4)CC3)C(=O)O)cc2)cc1 (configuration not stated) | > 10 | > 10 | 547 |  |  |
| O=C(O)C(CC#Cc1ccccc1)NS(=O)(=O)c1ccc(-c2ccc3c(c2)OCO3)cc1 (configuration not stated) | 5.44 | 10.3 | 29 | 104 | 80 (≈ 178 µM) |
| COc1ccc(S(=O)(=O)c2csc(S(=O)(=O)NC(CC#Cc3ccccc3)C(=O)O)c2)cc1 (configuration not stated) | > 10 | > 10 | > 10000 | > 10000 |  |
| O=C(Nc1ccc(S(=O)(=O)NC(CC#CCOc2ccccc2)C(=O)O)cc1)c1ccc(Br)cc1 (configuration not stated) | 2.85 | > 10 | 9 |  | 50 (≈ 89.7 µM) |
| COc1ccc(-c2ccc(S(=O)(=O)NC(C(=O)O)[C@@H](C#Cc3ccccc3)OC)cc2)cc1 (some centres not stated) | 3.7 | 4.2 | 31 | 81 |  |
| O=C(O)C(CC#CCOc1ccccc1)NS(=O)(=O)c1ccc(-c2ccc(Br)cc2)cc1 (configuration not stated) | 1.81 | > 10 | 23 | 254 |  |
| COc1ccc(-c2ccc(S(=O)(=O)NC(CC#CCc3ccccc3)C(=O)O)cc2)cc1 (configuration not stated) | 0.777 | 3.34 | 33 | 22 |  |
| O=C(O)C(CC#CCN1CCOCC1)NS(=O)(=O)c1ccc(-c2ccccc2)cc1 (configuration not stated) | > 10 | > 10 | 297 |  |  |
| O=C(O)C(CC#Cc1ccccc1)NS(=O)(=O)c1ccc(-c2ccc(-c3ccccc3)cc2)cc1 (configuration not stated) | > 10 | > 10 | 29 | 59 |  |
| COCC#CCC(NS(=O)(=O)c1ccc(NC(=O)N2CCCC2)cc1)C(=O)O (configuration not stated) | > 10 | > 10 | 567 | 16900 |  |
| O=C(O)C(CC#Cc1ccccc1)NS(=O)(=O)c1ccc(/N=N/c2ccccc2)cc1 (configuration not stated) | 16.3 |  | 87 |  |  |
| COCC#CCC(NS(=O)(=O)c1ccc(-c2ccc(OC)cc2)cc1)C(=O)O (configuration not stated) |  | 6.15 | 20 | 76 | 5800 (≈ 14400 µM) |
| COc1ccc(S(=O)(=O)c2ccc(S(=O)(=O)NC(CC#Cc3ccccc3)C(=O)O)s2)cc1 (configuration not stated) | > 10 | > 10 | > 10000 | > 10000 |  |
| COCCOc1ccc(-c2ccc(S(=O)(=O)NC(CC#Cc3ccccc3)C(=O)O)cc2)cc1 (configuration not stated) | 2.43 | > 10 | 26 | 50 |  |
| COc1ccc(-c2ccc(S(=O)(=O)NC(CC#CCN3CCN(S(C)(=O)=O)CC3)C(=O)O)cc2)cc1 (configuration not stated) | > 10 | > 10 | 1160 |  |  |
| COc1ccc(C(=O)Nc2ccc(S(=O)(=O)NC(CC#CCOc3ccccc3)C(=O)O)cc2)cc1 (configuration not stated) | 3.92 | > 10 | 9 | 226 | 410 (≈ 806 µM) |
| O=C(O)C(CC#CCN1CCCC1)NS(=O)(=O)c1ccc(-c2ccccc2)cc1 (configuration not stated) | > 10 | > 10 | 380 | 3050 |  |
| COc1ccc(-c2ccc(S(=O)(=O)NC(C(=O)O)[C@@H](C#Cc3ccccc3)OCc3ccccc3)cc2)cc1 (some centres not stated) | 4.27 | > 10 | 8 | 14 |  |
| CCCCOc1ccc(S(=O)(=O)NC(CC#Cc2ccccc2)C(=O)O)cc1 (configuration not stated) | 15.4 |  |  | 2040 |  |
| CCOc1cccc(-c2ccc(S(=O)(=O)NC(CC#Cc3ccccc3)C(=O)O)cc2)c1 (configuration not stated) |  | > 10 | 2390 | > 1600 |  |
